Experimental data: ChEMBL document CHEMBL4673214, “Synthesis and antibacterial bioactivities of cationic deacetyl linezolid amphiphiles” (Eur J Med Chem, 2018)
≈ marks a conversion by molar mass, not a printed value. Calls of active or inactive are those of the source. The rule behind the calls is not given here.

Columns and labels:
Cell membrane [1] = assay: Induction of cytoplasmic membrane depolarization in Staphylococcus aureus ATCC 29213 at 20 ug/ml measured for 12 mins by DiSC35 dye-based fluorescence assay; assay type: subcellular; details: dose 20.0 µg/ml
In short: (§1)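 Mid-log bacteria were washed and resuspended at ~10^8 CFU/mL: S. aureus in PBS, E. coli in 5 mM HEPES/5 mM glucose/100 mM KCl (1:1:1). Cells were loaded with diSC35 (10 µM stock) for 30 min (S. aureus) or 40 min (E. coli, plus EDTA). Fluorescence (ex 622/em 670 nm) was read for an 8 min baseline, then every 2 min for 12 min after compound at 20 µg/mL final. Water served as control.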

Cell membrane [2] = assay: Induction of cytoplasmic membrane depolarization in Escherichia coli ATCC 25922 at 20 ug/ml measured for 12 mins by DiSC35 dye-based fluorescence assay; assay type: subcellular; details: dose 20.0 µg/ml; in short: as §1
Cell membrane [3] = assay: Induction of outer membrane permeabilization in Escherichia coli ATCC 25922 at 20 ug/ml measured for 12 mins by NPN dye based fluorescence assay; details: dose 20.0 µg/ml
In short: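 Mid-log E. coli in HEPES/glucose/KCl at ~10^8 CFU/mL was preincubated 40 min with N-phenylnaphthylamine (10 µM stock). Fluorescence (ex 350/em 420 nm) was read for an 8 min baseline, then every 2 min for 12 min after compound at 20 µg/mL final. Water served as control.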

Cell membrane [4] = assay: Induction of inner membrane permeabilization in Escherichia coli ATCC 25922 at 20 ug/ml measured for 12 mins by propidium iodide staining based fluorescence microscopic analysis; details: dose 20.0 µg/ml
In short: (§2)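 Mid-log bacteria were washed and resuspended at ~10^8 CFU/mL and preincubated with propidium iodide (10 µM stock) for 30 min (S. aureus) or 40 min (E. coli). Fluorescence (ex 535/em 617 nm) was read on a plate for an 8 min baseline, then every 2 min for 12 min after compound at 20 µg/mL final. Water served as control.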

Cell membrane [5] = assay: Induction of inner membrane permeabilization in Staphylococcus aureus ATCC 29213 at 20 ug/ml measured for 12 mins by propidium iodide staining based fluorescence microscopic analysis; details: dose 20.0 µg/ml; in short: as §2
Enterobacteriaceae [6] = assay: Antibacterial activity against NDM1 producing carbapenem-resistant Enterobacteriaceae clinical isolate 10 assessed as reduction in bacterial growth incubated for 16 to 20 hrs by CLSI-based broth microdilution method; assay type: functional; details: time 16-20 hrs
In short: (§3)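 Clinical isolates tested by broth microdilution in cation-adjusted Mueller-Hinton broth. Cultures grown 4-6 h (~10^8 CFU/mL) were diluted to ~10^6 CFU/mL and mixed 1:1 with compound serial dilutions made from 256 down to 0.5 µg/mL (pre-mixing). Plates held at 37 °C for 16-20 h, then read for growth. Each concentration run in duplicate, whole experiment at least twice.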

Enterobacteriaceae [7] = assay: Antibacterial activity against NDM1 producing carbapenem-resistant Enterobacteriaceae clinical isolate 8 assessed as reduction in bacterial growth incubated for 16 to 20 hrs by CLSI-based broth microdilution method; assay type: functional; details: time 16-20 hrs; in short: as §3
Enterobacteriaceae [8] = assay: Antibacterial activity against NDM1 producing carbapenem-resistant Enterobacteriaceae clinical isolate 7 assessed as reduction in bacterial growth incubated for 16 to 20 hrs by CLSI-based broth microdilution method; assay type: functional; details: time 16-20 hrs; in short: as §3
Enterobacteriaceae [9] = assay: Antibacterial activity against NDM1 producing carbapenem-resistant Enterobacteriaceae clinical isolate 6 assessed as reduction in bacterial growth incubated for 16 to 20 hrs by CLSI-based broth microdilution method; assay type: functional; details: time 16-20 hrs; in short: as §3
Enterobacteriaceae [10] = assay: Antibacterial activity against NDM1 producing carbapenem-resistant Enterobacteriaceae clinical isolate 5 assessed as reduction in bacterial growth incubated for 16 to 20 hrs by CLSI-based broth microdilution method; assay type: functional; details: time 16-20 hrs; in short: as §3
Enterobacteriaceae [11] = assay: Antibacterial activity against NDM1 producing carbapenem-resistant Enterobacteriaceae clinical isolate 4 assessed as reduction in bacterial growth incubated for 16 to 20 hrs by CLSI-based broth microdilution method; assay type: functional; details: time 16-20 hrs; in short: as §3
Enterobacteriaceae [12] = assay: Antibacterial activity against NDM1 producing carbapenem-resistant Enterobacteriaceae clinical isolate 3 assessed as reduction in bacterial growth incubated for 16 to 20 hrs by CLSI-based broth microdilution method; assay type: functional; details: time 16-20 hrs; in short: as §3
Enterobacteriaceae [13] = assay: Antibacterial activity against NDM1 producing carbapenem-resistant Enterobacteriaceae clinical isolate 2 assessed as reduction in bacterial growth incubated for 16 to 20 hrs by CLSI-based broth microdilution method; assay type: functional; details: time 16-20 hrs; in short: as §3
Enterobacteriaceae [14] = assay: Antibacterial activity against NDM1 producing carbapenem-resistant Enterobacteriaceae clinical isolate 1 assessed as reduction in bacterial growth incubated for 16 to 20 hrs by CLSI-based broth microdilution method; assay type: functional; details: time 16-20 hrs; in short: as §3
Klebsiella pneumoniae [15] = assay: Antibacterial activity against carbapenem-resistant Klebsiella pneumoniae clinical isolate 10 assessed as reduction in bacterial growth incubated for 16 to 20 hrs by CLSI-based broth microdilution method; assay type: functional; details: time 16-20 hrs; in short: as §3
Klebsiella pneumoniae [16] = assay: Antibacterial activity against carbapenem-resistant Klebsiella pneumoniae clinical isolate 9 assessed as reduction in bacterial growth incubated for 16 to 20 hrs by CLSI-based broth microdilution method; assay type: functional; details: time 16-20 hrs; in short: as §3
Klebsiella pneumoniae [17] = assay: Antibacterial activity against carbapenem-resistant Klebsiella pneumoniae clinical isolate 8 assessed as reduction in bacterial growth incubated for 16 to 20 hrs by CLSI-based broth microdilution method; assay type: functional; details: time 16-20 hrs; in short: as §3
Klebsiella pneumoniae [18] = assay: Antibacterial activity against carbapenem-resistant Klebsiella pneumoniae clinical isolate 7 assessed as reduction in bacterial growth incubated for 16 to 20 hrs by CLSI-based broth microdilution method; assay type: functional; details: time 16-20 hrs; in short: as §3
Klebsiella pneumoniae [19] = assay: Antibacterial activity against carbapenem-resistant Klebsiella pneumoniae clinical isolate 6 assessed as reduction in bacterial growth incubated for 16 to 20 hrs by CLSI-based broth microdilution method; assay type: functional; details: time 16-20 hrs; in short: as §3
Klebsiella pneumoniae [20] = assay: Antibacterial activity against carbapenem-resistant Klebsiella pneumoniae clinical isolate 5 assessed as reduction in bacterial growth incubated for 16 to 20 hrs by CLSI-based broth microdilution method; assay type: functional; details: time 16-20 hrs; in short: as §3
Klebsiella pneumoniae [21] = assay: Antibacterial activity against carbapenem-resistant Klebsiella pneumoniae clinical isolate 4 assessed as reduction in bacterial growth incubated for 16 to 20 hrs by CLSI-based broth microdilution method; assay type: functional; details: time 16-20 hrs; in short: as §3
Klebsiella pneumoniae [22] = assay: Antibacterial activity against carbapenem-resistant Klebsiella pneumoniae clinical isolate 3 assessed as reduction in bacterial growth incubated for 16 to 20 hrs by CLSI-based broth microdilution method; assay type: functional; details: time 16-20 hrs; in short: as §3
Klebsiella pneumoniae [23] = assay: Antibacterial activity against carbapenem-resistant Klebsiella pneumoniae clinical isolate 2 assessed as reduction in bacterial growth incubated for 16 to 20 hrs by CLSI-based broth microdilution method; assay type: functional; details: time 16-20 hrs; in short: as §3
Enterobacteriaceae [24] = assay: Antibacterial activity against NDM1 producing carbapenem-resistant Enterobacteriaceae clinical isolate 9 assessed as reduction in bacterial growth incubated for 16 to 20 hrs by CLSI-based broth microdilution method; assay type: functional; details: time 16-20 hrs; in short: as §3
Salmonella enterica = assay: Antibacterial activity against Salmonella enterica ATCC 8387 assessed as reduction in bacterial growth incubated for 16 to 20 hrs by CLSI-based broth microdilution method; assay type: functional; details: time 16-20 hrs
In short: (§4)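 Broth microdilution following CLSI, in cation-adjusted Mueller-Hinton broth. Inoculum from a 4-6 h culture (~10^8 CFU/mL), diluted to ~10^6 CFU/mL. Water stocks were serially diluted in MHB (256 to 0.5 µg/mL) and mixed 1:1 with the inoculum. Plates ran 16-20 h at 37 °C. MIC was read visually. Each concentration was tested in duplicate, and the experiment was repeated at least twice.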

Escherichia coli [25] = assay: Antibacterial activity against Escherichia coli ATCC 25922 assessed as reduction in bacterial growth incubated 16 to 20 hrs by CLSI-based broth microdilution method; assay type: functional; details: time 16-20 hrs; in short: as §4
Enterococcus faecalis = assay: Antibacterial activity against Enterococcus faecalis ATCC 29212 assessed as reduction in bacterial growth incubated 16 to 20 hrs by CLSI-based broth microdilution method; assay type: functional; details: time 16-20 hrs; in short: as §4
Klebsiella pneumoniae [26] = assay: Antibacterial activity against carbapenem-resistant Klebsiella pneumoniae clinical isolate 1 assessed as reduction in bacterial growth incubated for 16 to 20 hrs by CLSI-based broth microdilution method; assay type: functional; details: time 16-20 hrs; in short: as §3
Staphylococcus aureus = assay: Bactericidal activity against early exponential phase of Staphylococcus aureus ATCC 29213 at 4X MIC measured after 6 hrs by time-kill kinetic assay; assay type: functional, organism-based
In short: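 S. aureus ATCC 29213 overnight culture diluted 1:10,000 in MHB and shaken at 225 rpm, 37 °C for 2 h to early exponential phase. Exposed to compound at 4× MIC in tubes, 37 °C, 225 rpm. Samples spun down, resuspended in PBS, plated as ten-fold dilutions on MHA overnight at 37 °C, and CFU/mL counted. Biological replicates.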

Escherichia coli [27] = assay: Resistance ratio of compound MIC for Escherichia coli ATCC 25922 after 20 passages to compound MIC for Escherichia coli ATCC 25922 after 16 to 20 hrs by CLSI-based broth microdilution method; assay type: functional
In short: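 Serial passaging: after each 24 h MIC assay, cells grown at 1/2 MIC were transferred and the MIC assayed again, for 20 passages. Done with S. aureus, E. coli and MRSA. MIC plotted against days of passage. Experiment repeated twice.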

## CN[C@H](CC(C)C)C(=O)N[C@H]1C(=O)N[C@@H](CC(N)=O)C(=O)N[C@H]2C(=O)N[C@H]3C(=O)N[C@H](C(=O)N[C@H](C(=O)O)c4cc(O)cc(O)c4-c4cc3ccc4O)[C@H](O)c3ccc(c(Cl)c3)Oc3cc2cc(c3O[C@@H]2O[C@H](CO)[C@@H](O)[C@H](O)[C@H]2O[C@H]2C[C@](C)(N)[C@H](O)[C@H](C)O2)Oc2ccc(cc2Cl)[C@H]1O [VANCOMYCIN]
Cell membrane [1]
  Activity: inactive
Cell membrane [2]
  Activity: inactive
Cell membrane [3]
  Activity: inactive
Cell membrane [4]
  Activity: inactive
Cell membrane [5]
  Activity: inactive
Enterobacteriaceae [6]
  MIC: > 64 µg/mL
Enterobacteriaceae [7]
  MIC: 64 µg/mL (≈ 44.2 µM)
Enterobacteriaceae [8]
  MIC: 64 µg/mL (≈ 44.2 µM)
Enterobacteriaceae [9]
  MIC: 64 µg/mL (≈ 44.2 µM)
Enterobacteriaceae [10]
  MIC: 64 µg/mL (≈ 44.2 µM)
Enterobacteriaceae [11]
  MIC: > 64 µg/mL
Enterobacteriaceae [12]
  MIC: > 64 µg/mL
Enterobacteriaceae [13]
  MIC: > 64 µg/mL
Enterobacteriaceae [14]
  MIC: > 64 µg/mL
Klebsiella pneumoniae [15]
  MIC: > 64 µg/mL
Klebsiella pneumoniae [16]
  MIC: 64 µg/mL (≈ 44.2 µM)
Klebsiella pneumoniae [17]
  MIC: > 64 µg/mL
Klebsiella pneumoniae [18]
  MIC: > 64 µg/mL
Klebsiella pneumoniae [19]
  MIC: > 64 µg/mL
Klebsiella pneumoniae [20]
  MIC: 64 µg/mL (≈ 44.2 µM)
Klebsiella pneumoniae [21]
  MIC: 64 µg/mL (≈ 44.2 µM)
Klebsiella pneumoniae [22]
  MIC: > 64 µg/mL
Klebsiella pneumoniae [23]
  MIC: > 64 µg/mL
Enterobacteriaceae [24]
  MIC: 64 µg/mL (≈ 44.2 µM)
Salmonella enterica
  MIC: 32 µg/mL (≈ 22.1 µM)
Escherichia coli [25]
  MIC: 64 µg/mL (≈ 44.2 µM)
Enterococcus faecalis
  MIC: 2 µg/mL (≈ 1.38 µM)
Klebsiella pneumoniae [26]
  MIC: > 64 µg/mL
Staphylococcus aureus
  Activity: inactive

## COLISTIN
Escherichia coli [27]
  Ratio: 32
Escherichia coli [25]
  MIC: 0.5 µg/mL
